Measured values pooled from the literature.
Each line is one published result; the experiments were not run side by side.
Target: Inhibitor of nuclear factor kappa-B kinase subunit beta (IKBKB, Homo sapiens, UniProt O14920)

Compound | assay | setting | endpoint | result
CN1CCC2(CC1)NC(=O)c1c(c3ccc(Cl)c(Cl)c3n1C)C2C#N (racemic) | thermal stability, DSF | 10 µM | ΔTm | -0.2 °C
Nc1nc(Nc2ccccc2)sc1C(=O)c1c(F)cccc1F | enzyme activity, inhibitor | 10 µM | remaining activity | 82%
CC(C)(O)[C@H]1CC[C@H](Nc2ccc3ncc(-c4cccc(C(F)(F)F)c4)n3n2)CC1 | enzyme activity, inhibitor | 1 µM | remaining activity | 95.4%
O=c1cc(-c2cccc3c2Sc2ccccc2S3)oc(N2CCOCC2)c1 | enzyme activity, inhibitor | 0.5 µM | remaining activity | 101%
Oc1cccc(-c2nc(N3CCOCC3)c3oc4ncccc4c3n2)c1 | enzyme activity, inhibitor | 10 µM | remaining activity | 74%
CS(=O)(=O)Nc1cccc(-c2csc(NC(=O)CSc3nc4nccnc4c(=O)n3CCc3ccccc3)n2)c1 | enzyme activity, inhibitor | 10 µM | inhibition | 4%
C=CC(=O)Nc1cc(Nc2nccc(Nc3cc(Cl)c(F)cc3C(C)(C)O)n2)c(OC)cc1N1CC[C@@H](N(C)C)C1 | enzyme activity, inhibitor | 1 µM | inhibition | -5%
Cn1c2c(c3ccc(Cl)c(Cl)c31)C(C#N)C1(CCOCC1)NC2=O (stereo not shown) | thermal stability, DSF | 10 µM | ΔTm | -0.4 °C
Cn1c(=O)n(-c2ccc(C(C)(C)C#N)cc2)c2c3cc(-c4cnc5ccccc5c4)ccc3ncc21 | enzyme activity, inhibitor | 10 µM | remaining activity | 92%
Cn1c2c(c3ccc(Cl)c(Cl)c31)C(C#N)C(C)(C)NC2=O (stereo not shown) | thermal stability, DSF | 10 µM | ΔTm | -0.4 °C
CN(C)C1CCN(CC#Cc2nn(C3CCCC3)c3nc(NCc4ccccc4)ncc23)C1 (stereo not shown) | enzyme activity, inhibitor, FRET | 1 µM | inhibition | 1%
CC(C)(C)C(=O)c1sc(NC2CCCCC2)nc1N | enzyme activity, inhibitor | 10 µM | remaining activity | 99%
COc1cc(/C=C/C(=O)CC(=O)/C=C/c2ccc(O)c(OC)c2)ccc1O | enzyme activity, inhibitor | 1 µM | activity vs control | 69%
CCCS(=O)(=O)Nc1ccc(F)c(C(=O)c2c[nH]c3ncc(-c4ccc(Cl)cc4)cc23)c1F | enzyme activity, inhibitor | 1 µM | inhibition | < 10%
NS(=O)(=O)c1cc(NC(=O)C2(c3ccccc3Cl)CC2)ccc1Oc1cccc(Cl)c1 | cell-free assay, competition with immobilised ligand | 1 µM | remaining binding | 70%
Cc1ccc(NC(=O)c2ccc(CN3CCN(C)CC3)cc2)cc1Nc1nc(-c2cccnc2)cs1 | cell-free assay | 0.5 µM | remaining signal | 97.8%
O=C(NCCCC1CCCCC1)c1ccc(CNC(=O)c2cnn(-c3ccccc3)c2C(F)(F)F)cc1 | cell-free assay, competition with immobilised ligand | 0.1 µM | remaining binding | 100%
FC(F)(F)Oc1cccc(-c2cnc3ccc(-c4ccncc4)nn23)c1 | enzyme activity, inhibitor, radiometric | 5 µM | activity vs control | 84%
O=C1c2ccccc2-c2n[nH]c3cccc1c23 | enzyme activity, inhibitor | 0.5 µM | activity vs control | 75.8%
Nc1ncnc2occ(-c3ccc(NC(=O)Nc4cc(C(F)(F)F)ccc4F)cc3)c12 | enzyme activity, inhibitor | 20 µM | remaining activity | 0.55%

Compound | assay | setting | endpoint | result
COc1cc(Nc2cnc(C#N)c(O[C@H](C)CN(C)C)n2)ncc1-c1cnn(C)c1 | enzyme activity, inhibitor, radiometric | 10 µM | remaining activity | 86%
c1ccc(CNc2nc(N3CCOc4ccccc43)nc3c2CCCC3)cc1 | target engagement in cells, inhibitor, chemoproteomics | 20 mM | inhibition | -6.4%
N#CCCc1ccc2c(c1)-c1[nH]c3ccc([N+](=O)[O-])cc3c1CC(=O)N2 | cell-free assay | 0.5 µM | remaining signal | 96.3%
Cc1cnc(NC2CCOCC2)nc1-n1cnc(C(=O)NC(CN)c2cc(F)cc(Cl)c2)c1 (stereo not shown) | enzyme activity, inhibitor, radiometric | 1 µM | remaining activity | 100%
CCN(CC)CCNC(=O)c1c(C)[nH]c(/C=C2\C(=O)Nc3ccc(F)cc32)c1C | enzyme activity, inhibitor | 10 µM | inhibition | 9%
O=C(Nc1cnn(-c2csc(C(=O)NC3COC3)c2)c1)Nc1c(F)cccc1Cl | enzyme activity, inhibitor | 5 µM | remaining activity | 94.7%
CC(C)(C)c1nc2c(s1)c1nc(N)ncc1c1ccc(NS(=O)(=O)c3c(F)cccc3F)c(F)c12 | enzyme activity, inhibitor, radiometric | 1 µM | remaining activity | 79%
CCN(CC)c1ccc(C2=NNC(=O)CC2C)cc1[N+](=O)[O-] (stereo not shown) | enzyme activity, inhibitor | 10 µM | remaining activity | 97%
O=C(Nc1cccnn1)N1CCC(=Cc2cccc(Oc3ccc(C(F)(F)F)cn3)c2)CC1 | cell-free assay, competition with immobilised ligand | 1 µM | remaining binding | 83%
N#CC1c2c([nH]c3c(Cl)c(Cl)ccc23)C(=O)NC12CCCCC2 (racemic) | thermal stability, DSF | 10 µM | ΔTm | 0.6 °C
CCCCN(CCCC)C(=O)CN1C[C@@H](c2cc(OC)c3c(c2)OCO3)[C@H](C(=O)O)[C@H]1CC(C)(C)CCC | cell-free assay, competition with immobilised ligand | 1 µM | remaining binding | 100%
Cn1c2c(Cl)c(Cl)ccc2c2cn[nH]c(=O)c21 | thermal stability, DSF | 10 µM | ΔTm | -0.1 °C
CCC(=O)N[C@@H]1CC[C@H](C(=O)N(C)c2ccc(-c3nc4ccccc4o3)cc2)C1 | cell-free assay, competition with immobilised ligand | 1 µM | remaining binding | 100%
COc1cc2ncnc(Nc3ccc(Oc4ccccc4)c(C)c3C)c2cc1OC | enzyme activity, inhibitor | 1 µM | inhibition | 3%
O=C(Nc1cccnn1)N1CC(C/C=C/c2cncc(Oc3ccc(C(F)(F)F)cn3)n2)C1 | cell-free assay, competition with immobilised ligand | 1 µM | remaining binding | 94%
COc1cc2ncnc(Nc3ccc(F)c(Cl)c3)c2cc1OCCCN1CCOCC1 | cell-free assay | 0.5 µM | remaining signal | 86.5%
CCS(=O)(=O)c1cc2cc(C[C@](O)(CC(C)(C)c3ccc(F)cc3C(N)=O)C(F)(F)F)[nH]c2cn1 | cell-free assay, competition with immobilised ligand | 1 µM | remaining binding | 91%
CNC(=O)c1cc(Oc2ccc(NC(=O)Nc3ccc(Cl)c(C(F)(F)F)c3)cc2)ccn1 | enzyme activity, inhibitor | 10 µM | inhibition | -26%
CCOCCn1cc(C(=O)Nc2ccc(-n3nc(-c4cccnc4)cc3C(F)(F)F)cn2)ccc1=O | cell-free assay, competition with immobilised ligand | 1 µM | remaining binding | 100%
Cc1ccc(Nc2nccc(N(C)c3ccc4c(C)n(C)nc4c3)n2)cc1S(N)(=O)=O | enzyme activity, inhibitor | 10 µM | inhibition | 17%
